Measurements gathered from unrelated publications.
Protocols differ between the studies behind these lines. pEC50: −log10 of the molar value. ≈ marks a conversion by molar mass, not a printed value.

The EC50 of O=C(Nc1ccccc1-c1ccc(F)c(F)c1)c1nccnc1C(F)(F)F is reported as 11 µg/mL (Verticillium; microbial growth).
With O=C(O)CN1C(=O)/C(=C/c2ccc(-c3ccc(N(c4ccccc4)c4ccccc4)cc3)cc2)NC1=S the MBC was 3.9 µg/mL (≈ 7.71 µM) (Staphylococcus epidermidis; microbial killing, broth dilution; ATCC12228).
With CC1(C)CC[C@]2(NC(=O)N3CCC[C@H]3CN3CCCC3)CC[C@]3(C)C(=CC[C@@H]4[C@@]5(C)CC[C@@H]6OC(C)(C)OC[C@@]6(C)[C@@H]5CC[C@]43C)[C@@H]2C1 the inhibition was 97.6% (Leishmania mexicana; parasite growth, resazurin; 50 µM, amastigote).
The pEC50 of Cc1ccc(-c2nc3ccccc3s2)cc1NC(=O)c1cc([N+](=O)[O-])c(NCCN)cc1Cl is reported as 6.60 (Leishmania mexicana; parasite growth; J774.A1; intracellular, amastigote).
The inhibition of CC1(C)CC[C@]2(C(=O)O)CC[C@]3(C)C(=CC[C@@H]4[C@@]5(C)CC[C@H](O[C@@H]6OC[C@H](O)[C@H](O)[C@H]6O)[C@@](C)(CO)[C@@H]5CC[C@]43C)[C@@H]2C1 is reported as 96.9% (Leishmania mexicana; parasite growth, resazurin; 50 µM, amastigote).
With O=C(Nc1cncc(-c2nc3ccccc3o2)c1)c1cc([N+](=O)[O-])c(N2CCNCC2)cc1Cl the pEC50 was 6.12 (Leishmania mexicana; parasite growth; J774.A1; intracellular, amastigote).
For CC1(C)CC[C@]2(NC(=O)NCCN3CCCC3)CC[C@]3(C)C(=CC[C@@H]4[C@@]5(C)CC[C@@H]6OC(C)(C)OC[C@@]6(C)[C@@H]5CC[C@]43C)[C@@H]2C1, the inhibition was 99.1% (Leishmania mexicana; parasite growth, resazurin; 50 µM, amastigote).
The MIC of O=C1NC(=S)N/C1=C\c1c2ccccc2c(-c2ccc(N(c3ccccc3)c3ccccc3)cc2)c2ccccc12 is reported as > 1000 µg/mL (Staphylococcus epidermidis; microbial growth, broth dilution; ATCC12228).
With Cc1ccc(-c2nc3ccccc3s2)cc1NC(=O)c1cc([N+](=O)[O-])c(N2CCCCC2)cc1Cl the pEC50 was < 5.00 (Leishmania mexicana; parasite growth; J774.A1; intracellular, amastigote).
